Assay results reported in ChEMBL document CHEMBL1275328, “Targeting the polyamine transport system with benzazepine- and azepine-polyamine conjugates” (J Med Chem, 2010).
Counter-ions that a name gives are not always drawn. The source made the active and inactive calls. The rule behind the calls is not given here.

System: not listed separately
Experiment: Inhibition of [14C]spermidine uptake at polyamine transport system in mouse L1210 cells after 10 mins
Format: cell-based
Details: not given
Summary of the method: (§1)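 2 × 10^6 L1210 cells in 0.6 mL HBSS/20 mM HEPES, 10 min uptake at 37 °C of 1 μM [14C]spermidine with increasing competitor concentrations. IC50 obtained by iterative sigmoidal curve fitting, Ki by Cheng-Prusoff. Spermidine Km from Lineweaver-Burke analysis of uptake at rising labelled substrate. Mean ± SD, three determinations.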

Structure (SMILES) | Ki
NCCCCNCCCCNCCCCN [HOMOSPERMINE] | 0.73 µM
NCCCCCNCCCN | 8.03 µM
NCCCCNCCCCNCCCCNC1=Nc2ccccc2CCC1 | 0.2 µM
NCCCCCCCCNC1=Nc2ccccc2CCC1 | 126 µM
Cl.Cl.NCCCCNC1=NCCCCC1 | 763 µM
Cl.NCCCNCCCCNCCCNC1=Nc2ccc([N+](=O)[O-])cc2CCC1 | 0.12 µM
Cl.NCCCNCCCCNC1=NCCCCC1 | 44.7 µM
Cl.NCCCNCCCCNCCCNC1=NCCCCC1 | 0.35 µM
Cl.NCCCCNCCCNC1=Nc2ccccc2CCC1 | 4.4 µM
NCCCNCCCNCCCNC1=Nc2ccccc2CCC1 | 0.88 µM
COc1ccc2c(c1)CCCC(NCCCNCCCCNCCCN)=N2.Cl | 0.23 µM
NCCCNC[C@@H](O)[C@@H](O)CNCCCN | 5.27 µM
Cl.NCCCNCCCCNCCCNC1=Nc2ccc(Br)cc2CCC1 | 0.14 µM
NCCCNC[C@@H](O)[C@@H](O)CNCCCNC1=Nc2ccccc2CCC1 | 2.25 µM
NCCCCCCCCNC1=NCCCCC1 | 183 µM
NCCCCNCCCCN [HOMOSPERMIDINE] | 2.3 µM
Cl.NCCCNCCCCNCCCNC1=Nc2ccc(N)cc2CCC1 | 0.19 µM
NCCCNCCCNCCCN [NORSPERMINE] | 1.51 µM
NCCCCN [PUTRESCINE DIHYDROCHLORIDE] | 208 µM
Cl.NCCCNCCCCNCCCNC1=Nc2ccccc2CCC1 | 0.15 µM
NCCCNCCCN [NORSPERMIDINE TRIHYDROCHLORIDE] | 5.12 µM
Cl.Cl.NCCCCNC1=Nc2ccccc2CCC1 | 35.1 µM
Cl.NCCCNCCCNC1=NCCCCC1 | 161 µM
NCCCNCCCCNCCCN | 1.34 µM
Cl.NCCCCNCCCCNC1=NCCCCC1 | 5.47 µM
NCCCCCCCCN | 24.1 µM
Cl.NCCCCCNCCCNC1=NCCCCC1 | 45.9 µM
Cl.NCCCCNCCCNC1=NCCCCC1 | 14.6 µM

System: L1210
Experiment: Ratio of spermidine Km to compound Ki for polyamine transport system in mouse L1210 cells
Format: cell-based
Details: not given
Summary of the method: as §1

Structure (SMILES) | Ratio
NCCCCNCCCCNCCCCN [HOMOSPERMINE] | 3.25
NCCCCCNCCCN | 0.29
NCCCCNCCCCNCCCCNC1=Nc2ccccc2CCC1 | 11.9
NCCCCCCCCNC1=Nc2ccccc2CCC1 | 0.019
Cl.Cl.NCCCCNC1=NCCCCC1 | 0.003
Cl.NCCCNCCCCNCCCNC1=Nc2ccc([N+](=O)[O-])cc2CCC1 | 19.8
Cl.NCCCNCCCCNC1=NCCCCC1 | 0.053
Cl.NCCCNCCCCNCCCNC1=NCCCCC1 | 6.77
Cl.NCCCCNCCCNC1=Nc2ccccc2CCC1 | 0.54
NCCCNCCCNCCCNC1=Nc2ccccc2CCC1 | 2.69
COc1ccc2c(c1)CCCC(NCCCNCCCCNCCCN)=N2.Cl | 10.3
NCCCNC[C@@H](O)[C@@H](O)CNCCCN | 0.45
Cl.NCCCNCCCCNCCCNC1=Nc2ccc(Br)cc2CCC1 | 16.9
NCCCNC[C@@H](O)[C@@H](O)CNCCCNC1=Nc2ccccc2CCC1 | 1.05
NCCCCCCCCNC1=NCCCCC1 | 0.013
NCCCCNCCCCN [HOMOSPERMIDINE] | 1.03
Cl.NCCCNCCCCNCCCNC1=Nc2ccc(N)cc2CCC1 | 12.5
NCCCNCCCNCCCN [NORSPERMINE] | 1.57
NCCCCN [PUTRESCINE DIHYDROCHLORIDE] | 0.011
Cl.NCCCNCCCCNCCCNC1=Nc2ccccc2CCC1 | 15.8
NCCCNCCCN [NORSPERMIDINE TRIHYDROCHLORIDE] | 0.46
Cl.Cl.NCCCCNC1=Nc2ccccc2CCC1 | 0.067
Cl.NCCCNCCCNC1=NCCCCC1 | 0.015
NCCCNCCCCNCCCN | 1.77
Cl.NCCCCNCCCCNC1=NCCCCC1 | 0.43
NCCCCCCCCN | 0.098
Cl.NCCCCCNCCCNC1=NCCCCC1 | 0.051
Cl.NCCCCNCCCNC1=NCCCCC1 | 0.16

System: L1210
Experiment: Drug uptake in mouse L1210 cells expressing polyamine transport system after 24 hrs by HPLC
Format: ADME, cell-based
Details: l1210, 24 h
Summary of the method: (§2)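 Compound given at 0.1 to 100 μM for 24 h exposure; medium RPMI 1640/10% FCS with 2 mM aminoguanidine. CHO cells seeded at 2 × 10^5 cells/mL and dosed 24 h after seeding. L1210 cells seeded at 4 × 10^4 cells/mL and dosed at seeding. Cells washed thrice in cold 0.14 M NaCl, sonicated in 0.2 N HClO4. Extracts analysed by ion-pair C18 HPLC with post-column OPA/N-acetylcysteine fluorescence (ex 345, em 455 nm). Protein measured on pellet.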

Structure (SMILES) | Drug uptake
Cl.Cl.NCCCCNC1=NCCCCC1 | Dose-dependent effect
Cl.NCCCNCCCCNC1=NCCCCC1 | Dose-dependent effect
Cl.NCCCNCCCCNCCCNC1=NCCCCC1 | Dose-dependent effect
Cl.NCCCCNCCCNC1=Nc2ccccc2CCC1 | Dose-dependent effect
Cl.NCCCNCCCCNCCCNC1=Nc2ccccc2CCC1 | Dose-dependent effect
Cl.Cl.NCCCCNC1=Nc2ccccc2CCC1 | Dose-dependent effect
Cl.NCCCNCCCNC1=NCCCCC1 | Dose-dependent effect
Cl.NCCCCNCCCCNC1=NCCCCC1 | Dose-dependent effect
Cl.NCCCCCNCCCNC1=NCCCCC1 | Dose-dependent effect
Cl.NCCCCNCCCNC1=NCCCCC1 | Dose-dependent effect

System: CHO
Experiment: Drug uptake in CHO cells expressing polyamine transport system after 24 hrs by HPLC
Format: ADME, cell-based, Cricetulus griseus
Details: chinese hamster
Summary of the method: as §2

Structure (SMILES) | Drug uptake
Cl.Cl.NCCCCNC1=NCCCCC1 | Dose-dependent effect
Cl.NCCCNCCCCNC1=NCCCCC1 | Dose-dependent effect
Cl.NCCCNCCCCNCCCNC1=NCCCCC1 | Dose-dependent effect
Cl.NCCCCNCCCNC1=Nc2ccccc2CCC1 | Dose-dependent effect
Cl.NCCCNCCCCNCCCNC1=Nc2ccccc2CCC1 | Dose-dependent effect
Cl.Cl.NCCCCNC1=Nc2ccccc2CCC1 | Dose-dependent effect
Cl.NCCCNCCCNC1=NCCCCC1 | Dose-dependent effect
Cl.NCCCCNCCCCNC1=NCCCCC1 | Dose-dependent effect
Cl.NCCCCCNCCCNC1=NCCCCC1 | Dose-dependent effect
Cl.NCCCCNCCCNC1=NCCCCC1 | Dose-dependent effect

System: not listed separately
Experiment: Cytostatic toxicity against mouse L1210 cells expressing polyamine transport system assessed as cell viability at 100 uM after 48 hrs by trypan blue assay
Format: ADME, cell-based
Details: not given
Summary of the method: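 L1210 cells exposed 48 h to 100 μM compound, viability scored by Trypan blue exclusion.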

Structure (SMILES) | viability at 48 h, 100 µM
Cl.NCCCCNCCCCNC1=NCCCCC1 | > 95%
Cl.NCCCCNCCCNC1=NCCCCC1 | > 95%

System: not listed separately
Experiment: Cytostatic toxicity against mouse L1210 cells expressing polyamine transport system assessed as reduction in cell growth at 10 uM after 48 hrs by MTT assay
Format: ADME, cell-based
Details: not given
Summary of the method: (§3)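 L1210 cells seeded at 5 × 10^4 cells/mL in RPMI 1640 with 10% FCS and 2 mM aminoguanidine, 37 °C, 5% CO2. Compound added at seeding, 48 h exposure. Growth read as MTT formazan absorbance at 540 nm. Growth taken relative to untreated control cells. Means of three or more experiments.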

Structure (SMILES) | inhibition at 48 h, 10 µM
Cl.NCCCCNCCCCNC1=NCCCCC1 | 65%
Cl.NCCCCNCCCNC1=NCCCCC1 | 30%

System: L1210
Experiment: Ratio of drug uptake in mouse L1210 cells at 10 uM in presence of 5 mM ornithine decarboxylase inhibitor DFMO to drug uptake in mouse L1210 cells at 10 uM after 48 hrs by HPLC
Format: ADME, cell-based
Details: l1210, 48 h
Summary of the method: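 L1210 cells seeded at 4 × 10^4 cells/mL and given 10 μM conjugate at seeding, ±5 mM DFMO, medium containing 2 mM aminoguanidine. Harvest at 48 h, washed in cold 0.14 M NaCl, perchloric extract. Intracellular conjugate measured by ion-pair HPLC with OPA fluorescence. Ratio is DFMO/control accumulation. Mean ± SD of three determinations; Student's t test.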

Structure (SMILES) | Ratio
Cl.NCCCCNCCCNC1=NCCCCC1 | 4

System: L1210
Experiment: Cytostatic toxicity against mouse L1210 cells expressing polyamine transport system after 48 hrs by MTT assay
Format: ADME, cell-based
Details: l1210, 48 h
Summary of the method: as §3

Structure (SMILES) | Activity
COc1ccc2c(c1)CCCC(NCCCNCCCCNCCCN)=N2.Cl | Toxic
Cl.NCCCNCCCCNCCCNC1=Nc2ccc(Br)cc2CCC1 | Toxic
Cl.NCCCNCCCCNCCCNC1=Nc2ccc(N)cc2CCC1 | Toxic

System: L1210
Experiment: Cytostatic toxicity against mouse L1210 cells expressing polyamine transport system assessed as effect on cell growth upto 20 uM after 48 hrs by MTT assay
Format: ADME, cell-based
Details: l1210, 48 h
Summary of the method: as §3

Structure (SMILES) | Activity
Cl.NCCCNCCCCNCCCNC1=Nc2ccc([N+](=O)[O-])cc2CCC1 | Non-toxic

System: L1210
Experiment: Inhibition of reversion of DFMO-induced cytostatic effect against mouse L1210 cells expressing polyamine transport system at 20 uM pretreated with 100 uM putrescine for 24 hrs after DFMO addition measured after 48 hrs by MTT assay
Format: functional, cell-based
Details: not given
Summary of the method: (§4)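 L1210 cells seeded in 5 mM DFMO. After 24 h, free putrescine, spermidine or spermine added with or without 20 μM test compound. Growth measured by MTT assay 48 h later.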

Structure (SMILES) | inhibition
Cl.NCCCNCCCCNCCCNC1=Nc2ccc([N+](=O)[O-])cc2CCC1 | Active

System: L1210
Experiment: Inhibition of reversion of DFMO-induced cytostatic effect against mouse L1210 cells expressing polyamine transport system at 20 uM pretreated with 20 uM spermidine for 24 hrs after DFMO addition measured after 48 hrs by MTT assay
Format: functional, cell-based
Details: not given
Summary of the method: as §4

Structure (SMILES) | inhibition
Cl.NCCCNCCCCNCCCNC1=Nc2ccc([N+](=O)[O-])cc2CCC1 | Active

System: L1210
Experiment: Inhibition of reversion of DFMO-induced cytostatic effect against mouse L1210 cells expressing polyamine transport system at 20 uM pretreated with 1 uM spermine for 24 hrs after DFMO addition measured after 48 hrs by MTT assay
Format: functional, cell-based
Details: not given
Summary of the method: as §4

Structure (SMILES) | inhibition
Cl.NCCCNCCCCNCCCNC1=Nc2ccc([N+](=O)[O-])cc2CCC1 | Active

System: L1210
Experiment: Drug uptake in mouse L1210 cells expressing polyamine transport system in presence of ornithine decarboxylase inhibitor DFMO after 48 hrs by HPLC
Details: l1210, 48 h

Structure (SMILES) | Drug uptake
Cl.Cl.NCCCCNC1=NCCCCC1 | Active
Cl.NCCCNCCCCNC1=NCCCCC1 | Active
Cl.NCCCNCCCCNCCCNC1=NCCCCC1 | Active
Cl.NCCCNCCCCNCCCNC1=Nc2ccccc2CCC1 | Active
Cl.NCCCNCCCNC1=NCCCCC1 | Active
Cl.NCCCCNCCCCNC1=NCCCCC1 | Active
Cl.NCCCCCNCCCNC1=NCCCCC1 | Active
Cl.NCCCCNCCCNC1=NCCCCC1 | Active
